# Reference: ChEMBL document CHEMBL4376835, “Discovery of Nonpungent Transient Receptor Potential Vanilloid 1 (TRPV1) Agonist as Strong Topical Analgesic” (J Med Chem, 2020)
# Activity calls are given as the source filed them.
# Key:
# [1] = target: T1, Transient receptor potential cation channel subfamily V member 1 (Homo sapiens, UniProt Q8NER1); experiment: Agonist activity at human TRPV1 expressed in CHO cells assessed as increase in 45Ca2+ uptake incubated for 5 mins by liquid scintillation counting method; type: cell-based
# How it was run: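 Human or rat TRPV1 heterologously expressed in CHO cells; agonism read as 45Ca2+ uptake, run as previously described. Values are the mean of at least three experiments.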
# [2] = target: Transient receptor potential cation channel subfamily V member 1 (Rattus norvegicus, UniProt O35433); experiment: Displacement of [3H]-RTX from rat TRPV1 expressed in CHO cells incubated for 60 mins by radioligand competition assay based scintillation counting method; type: cell-based
# [3] = target: T1, Transient receptor potential cation channel subfamily V member 1; experiment: Potency index, ratio of Ki of capsaicin to Ki for displacement of [3H]RTX from human TRPV1 expressed in CHO cells incubated for 60 mins by scintillation counting method; type: cell-based
# [4] = target: T1, Transient receptor potential cation channel subfamily V member 1; experiment: Partial agonist activity at human TRPV1 expressed in CHO cells assessed as maximal increase in 45Ca2+ uptake incubated for 5 mins by liquid scintillation counting method relative to capsaicin; type: cell-based
# How it was run: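 Human or rat TRPV1 heterologously expressed in CHO cells; functional agonism read as 45Ca2+ uptake. Values are means of at least three experiments.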
# [5] = target: T1, Transient receptor potential cation channel subfamily V member 1; experiment: Potency index, ratio of EC50 of capsaicin to EC50 of compound for agonist activity at human TRPV1 expressed in CHO cells assessed as increase in 45Ca2+ uptake incubated for 5 mins by liquid scintillation counting method; type: cell-based
# [6] = target: T1, Transient receptor potential cation channel subfamily V member 1; experiment: Potency index, ratio of EC50 of zu-capsaicin to EC50 of compound for agonist activity at human TRPV1 expressed in CHO cells assessed as increase in 45Ca2+ uptake incubated for 5 mins by liquid scintillation counting method; type: cell-based
# [7] = target: T1, Transient receptor potential cation channel subfamily V member 1; experiment: Agonist activity at human TRPV1 expressed in HEK293 cells assessed as increase in calcium influx at 0.3 to 30 uM incubated for 1 min by Fluo-4-AM dye based FLIPR assay; type: cell-based
# How it was run: (§1)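 Cells individually transfected with a single TRP channel (TRPV1, hTRPA1, mTRPA1, mTRPV3 or mTRPM8). Intracellular calcium influx recorded by FLIPR after the test compound was applied. Each cell type was also challenged with an agonist suited to its own TRP channel.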
# [8] = target: Transient receptor potential cation channel subfamily A member 1 (Homo sapiens) (UniProt O75762); experiment: Agonist activity at human TRPA1 expressed in HEK293 cells assessed as increase in calcium influx at 0.3 to 30 uM incubated for 1 min by Fluo-4-AM dye based FLIPR assay; type: cell-based; how it was run: as §1
# [9] = target: Transient receptor potential cation channel subfamily M member 8 (Mus musculus) (UniProt Q8R4D5); experiment: Agonist activity at mouse TRPM8 expressed in HEK293 cells assessed as increase in calcium influx at 0.3 to 30 uM incubated for 1 min by Fluo-4-AM dye based FLIPR assay; type: cell-based; how it was run: as §1
# Mus musculus [10] = experiment: Induction of hypothermia in ICR mouse assessed as decrease in body temperature at 0.5 mg/kg, ip coadministered with capsaicin and measured for 7 hrs; type: functional, organism-based
# Mus musculus [11] = experiment: Induction of hypothermia in ip dosed ICR mouse assessed as decrease in body temperature measured for 7 hrs; type: functional, organism-based
# Mus musculus [12] = experiment: Analgesic activity against formalin-induced nociception ICR mouse model assessed as reduction in pain behaviour by measuring less licking of formalin injected hind paw at 1 mg/kg, ip pretreated with compound 30 mins prior to formalin induction measured during second phase (20-30 mins after formalin injection) by formalin test; type: functional
# How it was run: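 Mice were dosed i.p. with 0.1–10 mg/kg, with vehicle and gabapentin (50, 100 mg/kg i.p.) arms. 2% formalin was injected into the dorsal hindpaw, and paw-licking time was recorded for the first phase (5 min) and the second phase (20–30 min). ED50 was taken from the dose–response. Mean±SEM, n=8.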
# Rattus norvegicus = experiment: Analgesic activity against L5/L6 spinal nerve ligation-induced neuropathic pain Sprague-Dawley rat model assessed as maximal decrease in neuropathic pain by measuring increase in paw withdrawal threshold in response to von frey filament at 1 to 4 mg/kg, sc compound administered at day 14 after ligation and measured at 30 mins after drug dosing by up and down method; type: functional, organism-based
# How it was run: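 Rats with spinal nerve ligation were dosed s.c. Paw withdrawal threshold measured with von Frey filaments up to 1.5 h after dosing. Mean±SEM, n=7-8, compared with vehicle.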
# Mus musculus [13] = experiment: Antiallodynic activity against capsaicin-induced mechanical allodynia ICR mouse model assessed as inhibition of mechanical hyperalgesia administered topically 30 mins before capsaicin injection and measured over 5 mins; type: functional, organism-based
# [14] = Systemic drug absorption in porcine skin assessed as drug accumulation in acceptor Franz cell applied topically as carbopol-gel with 1% formulation measured for 8 hrs by Franz diffusion cell based in vitro transdermal delivery test; type: ADME, tissue-based, Sus scrofa, Zone of skin; conditions: pig
# [15] = Toxicity in ip dosed ICR mouse administered as single dose; type: organism-based; conditions: in vivo
# [16] = Toxicity in po dosed ICR mouse administered as single dose; type: organism-based; conditions: in vivo
# [17] = Genotoxicity in CHL/IU cells by chromosomal aberration assay; type: toxicity, cell-based, Cricetulus griseus; conditions: chinese hamster
# [18] = target: Transient receptor potential cation channel subfamily V member 1 (Rattus norvegicus) (UniProt O35433); experiment: Agonist activity at rat TRPV1 expressed in HEK293 cells assessed as increase in calcium influx at 0.3 to 30 uM incubated for 1 min by Fluo-4-AM dye based FLIPR assay; type: cell-based; how it was run: as §1
# [19] = Genotoxicity in Salmonella typhimurium TA97 incubated for 48 hrs by Ames test; type: toxicity; conditions: salmonella enterica subsp. enterica serovar typhimurium
# [20] = Genotoxicity in Salmonella typhimurium TA104 incubated for 48 hrs by Ames test; type: toxicity; conditions: salmonella enterica subsp. enterica serovar typhimurium
# [21] = Genotoxicity in CHO-WBLT cells assessed as chromosomal aberration incubated for 6 hrs in presence of rat S9 by laser scan cytometry; type: toxicity, subcellular, Cricetulus griseus; conditions: chinese hamster, s9, 6 h
# [22] = Genotoxicity in CHO-WBLT cells assessed as chromosomal aberration incubated for 6 hrs in presence of rat S9 by Q-banding technique; type: toxicity, subcellular, Cricetulus griseus; conditions: chinese hamster, s9, 6 h
# [23] = Genotoxicity in Salmonella typhimurium TA100 incubated for 48 hrs in presence of rat S9 by Ames test; type: toxicity, subcellular; conditions: salmonella enterica subsp. enterica serovar typhimurium, s9, 48 h
# [24] = Genotoxicity in Salmonella typhimurium TA104 incubated for 48 hrs in presence of rat S9 by Ames test; type: toxicity, subcellular; conditions: salmonella enterica subsp. enterica serovar typhimurium, s9, 48 h
# [25] = Genotoxicity in Salmonella typhimurium TA1537 incubated for 48 hrs in presence of rat S9 by Ames test; type: toxicity, subcellular; conditions: salmonella enterica subsp. enterica serovar typhimurium, s9, 48 h
# [26] = Genotoxicity in Salmonella typhimurium TA1538 incubated for 48 hrs in presence of rat S9 by Ames test; type: toxicity, subcellular; conditions: salmonella enterica subsp. enterica serovar typhimurium, s9, 48 h
# T1 sequence (Q8NER1 whole entry): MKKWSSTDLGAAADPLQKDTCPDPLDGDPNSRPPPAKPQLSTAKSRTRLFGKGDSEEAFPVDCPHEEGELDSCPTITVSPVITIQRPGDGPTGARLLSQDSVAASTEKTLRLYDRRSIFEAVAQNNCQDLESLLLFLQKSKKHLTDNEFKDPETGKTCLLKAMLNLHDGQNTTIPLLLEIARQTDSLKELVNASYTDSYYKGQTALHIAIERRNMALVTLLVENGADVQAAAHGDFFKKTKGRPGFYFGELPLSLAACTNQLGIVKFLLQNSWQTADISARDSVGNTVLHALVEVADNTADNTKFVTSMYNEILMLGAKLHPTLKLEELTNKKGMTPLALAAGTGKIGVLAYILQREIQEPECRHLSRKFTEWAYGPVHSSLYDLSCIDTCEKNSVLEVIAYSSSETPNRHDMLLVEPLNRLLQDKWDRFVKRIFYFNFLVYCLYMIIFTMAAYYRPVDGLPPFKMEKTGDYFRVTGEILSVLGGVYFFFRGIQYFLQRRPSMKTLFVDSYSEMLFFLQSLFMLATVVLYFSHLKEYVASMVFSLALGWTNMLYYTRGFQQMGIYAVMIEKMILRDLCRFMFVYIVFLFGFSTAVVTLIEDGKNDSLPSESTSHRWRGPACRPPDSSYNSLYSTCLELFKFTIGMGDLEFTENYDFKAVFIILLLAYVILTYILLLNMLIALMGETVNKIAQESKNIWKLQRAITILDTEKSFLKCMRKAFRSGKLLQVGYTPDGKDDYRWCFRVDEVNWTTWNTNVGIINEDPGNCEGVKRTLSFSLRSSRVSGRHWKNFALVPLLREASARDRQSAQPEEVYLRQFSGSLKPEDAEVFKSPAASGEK
# Transient receptor potential cation channel subfamily V member 1 (Rattus norvegicus, UniProt O35433), sequence (O35433 whole entry): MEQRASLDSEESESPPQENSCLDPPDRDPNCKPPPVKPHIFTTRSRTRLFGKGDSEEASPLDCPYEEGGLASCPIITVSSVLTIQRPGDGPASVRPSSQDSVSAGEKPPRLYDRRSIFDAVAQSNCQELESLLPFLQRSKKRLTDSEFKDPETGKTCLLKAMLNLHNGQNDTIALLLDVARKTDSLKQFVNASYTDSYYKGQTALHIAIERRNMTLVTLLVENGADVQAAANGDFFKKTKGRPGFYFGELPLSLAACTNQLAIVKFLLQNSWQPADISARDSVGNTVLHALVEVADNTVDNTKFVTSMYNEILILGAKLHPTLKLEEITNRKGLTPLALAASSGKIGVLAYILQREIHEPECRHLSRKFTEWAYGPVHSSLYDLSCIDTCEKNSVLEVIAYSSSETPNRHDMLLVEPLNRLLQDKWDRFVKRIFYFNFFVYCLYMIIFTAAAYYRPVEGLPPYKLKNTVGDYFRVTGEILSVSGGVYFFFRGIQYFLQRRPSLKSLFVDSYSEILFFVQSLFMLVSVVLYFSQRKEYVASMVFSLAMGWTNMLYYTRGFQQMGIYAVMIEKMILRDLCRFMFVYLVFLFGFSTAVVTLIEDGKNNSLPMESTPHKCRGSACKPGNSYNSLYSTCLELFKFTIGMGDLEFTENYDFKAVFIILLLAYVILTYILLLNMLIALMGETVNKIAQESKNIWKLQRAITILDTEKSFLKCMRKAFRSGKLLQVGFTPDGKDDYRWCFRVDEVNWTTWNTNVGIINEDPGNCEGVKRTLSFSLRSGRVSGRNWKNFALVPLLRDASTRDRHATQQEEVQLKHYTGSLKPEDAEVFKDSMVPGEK
# Transient receptor potential cation channel subfamily V member 1 (Rattus norvegicus), sequence (O35433 whole entry): as above
# Transient receptor potential cation channel subfamily A member 1 (Homo sapiens), sequence (O75762 whole entry): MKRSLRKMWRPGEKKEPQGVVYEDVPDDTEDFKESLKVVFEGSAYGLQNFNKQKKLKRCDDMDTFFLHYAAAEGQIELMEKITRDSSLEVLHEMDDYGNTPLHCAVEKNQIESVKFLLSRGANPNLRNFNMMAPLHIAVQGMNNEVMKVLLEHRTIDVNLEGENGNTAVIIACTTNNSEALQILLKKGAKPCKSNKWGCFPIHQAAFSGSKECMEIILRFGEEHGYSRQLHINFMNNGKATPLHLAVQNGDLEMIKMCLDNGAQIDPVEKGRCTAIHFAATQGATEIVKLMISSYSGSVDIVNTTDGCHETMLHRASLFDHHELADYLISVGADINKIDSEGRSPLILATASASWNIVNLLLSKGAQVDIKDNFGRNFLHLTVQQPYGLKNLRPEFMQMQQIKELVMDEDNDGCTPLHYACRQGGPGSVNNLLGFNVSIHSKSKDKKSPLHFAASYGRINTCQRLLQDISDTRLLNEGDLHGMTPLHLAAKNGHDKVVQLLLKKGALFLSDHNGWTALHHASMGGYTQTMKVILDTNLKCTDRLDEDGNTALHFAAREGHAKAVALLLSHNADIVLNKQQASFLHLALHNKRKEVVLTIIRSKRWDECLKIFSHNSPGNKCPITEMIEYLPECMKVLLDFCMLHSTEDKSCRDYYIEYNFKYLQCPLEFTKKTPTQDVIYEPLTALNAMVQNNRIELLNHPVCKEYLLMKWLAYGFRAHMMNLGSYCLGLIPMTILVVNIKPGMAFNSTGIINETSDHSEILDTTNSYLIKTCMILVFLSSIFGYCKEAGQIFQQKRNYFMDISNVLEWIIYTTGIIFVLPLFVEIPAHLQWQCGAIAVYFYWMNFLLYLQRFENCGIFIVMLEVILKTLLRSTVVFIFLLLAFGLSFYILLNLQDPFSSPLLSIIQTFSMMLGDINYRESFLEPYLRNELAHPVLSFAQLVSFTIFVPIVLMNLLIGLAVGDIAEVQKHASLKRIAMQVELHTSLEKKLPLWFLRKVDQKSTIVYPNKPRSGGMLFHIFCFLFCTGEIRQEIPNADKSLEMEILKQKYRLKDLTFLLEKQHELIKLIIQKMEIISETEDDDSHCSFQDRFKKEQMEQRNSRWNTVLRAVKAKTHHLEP
# Transient receptor potential cation channel subfamily M member 8 (Mus musculus), sequence (Q8R4D5 whole entry): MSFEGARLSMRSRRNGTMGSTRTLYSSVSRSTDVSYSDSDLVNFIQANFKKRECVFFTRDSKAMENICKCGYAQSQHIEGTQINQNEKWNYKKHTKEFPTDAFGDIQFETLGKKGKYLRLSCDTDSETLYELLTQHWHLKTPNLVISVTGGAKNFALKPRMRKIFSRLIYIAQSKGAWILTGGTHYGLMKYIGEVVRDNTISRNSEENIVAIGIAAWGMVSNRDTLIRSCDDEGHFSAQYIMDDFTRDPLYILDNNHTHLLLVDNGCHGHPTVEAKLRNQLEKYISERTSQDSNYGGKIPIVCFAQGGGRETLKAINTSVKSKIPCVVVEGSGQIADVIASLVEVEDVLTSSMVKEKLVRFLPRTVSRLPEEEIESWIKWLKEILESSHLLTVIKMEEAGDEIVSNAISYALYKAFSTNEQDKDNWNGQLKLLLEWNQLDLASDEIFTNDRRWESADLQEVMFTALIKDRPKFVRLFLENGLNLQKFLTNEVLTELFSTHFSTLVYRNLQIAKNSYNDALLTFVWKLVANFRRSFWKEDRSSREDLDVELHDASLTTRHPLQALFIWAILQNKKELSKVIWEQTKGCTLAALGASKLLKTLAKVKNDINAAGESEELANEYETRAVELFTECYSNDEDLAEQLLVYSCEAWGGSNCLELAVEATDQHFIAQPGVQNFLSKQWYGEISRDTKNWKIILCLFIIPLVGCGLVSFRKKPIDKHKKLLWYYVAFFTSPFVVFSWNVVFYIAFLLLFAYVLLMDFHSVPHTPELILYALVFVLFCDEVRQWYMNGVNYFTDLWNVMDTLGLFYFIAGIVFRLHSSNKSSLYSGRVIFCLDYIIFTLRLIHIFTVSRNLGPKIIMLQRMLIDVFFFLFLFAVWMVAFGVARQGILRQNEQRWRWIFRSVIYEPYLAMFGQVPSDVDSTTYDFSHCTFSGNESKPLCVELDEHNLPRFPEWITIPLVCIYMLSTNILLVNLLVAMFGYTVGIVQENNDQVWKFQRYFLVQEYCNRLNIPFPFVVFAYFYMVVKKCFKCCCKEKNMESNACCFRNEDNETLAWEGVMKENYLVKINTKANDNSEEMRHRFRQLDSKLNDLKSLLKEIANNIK
smiles,measurement,setting,value
CC(C)(C)c1nc(-c2cccc(Cl)c2)c(CNC(=O)Nc2ccc(CO)c(F)c2)s1,EC50,[1],0.00505 µM
same,Ki,[2],0.0238 µM
same,Ratio Ki,[3],80
same,Activity,[4],50 to 60%
same,Ratio EC50,[5],5
same,Ratio EC50,[6],5
same,Activity,[7],Active
same,Activity,[8],inactive
same,Activity,[9],inactive
same,Activity,Mus musculus [10],Active
same,Activity,Mus musculus [11],Dose-dependent effect
same,MPE,Mus musculus [12],100%
same,Activity,Rattus norvegicus,Active
same,Activity,Mus musculus [13],Dose-dependent effect
same,Drug absorption,[14],Not Active
same,LD50,[15],> 200 mg/kg
same,LD50,[16],> 2000 mg/kg
same,Activity,[17],Non-Toxic
same,Activity,[18],Active
same,Activity,[19],Non-Toxic
same,Activity,[20],Non-Toxic
same,Activity,[21],Non-Toxic
same,Activity,[22],Non-Toxic
same,Activity,[23],Non-Toxic
same,Activity,[24],Non-Toxic
same,Activity,[25],Non-Toxic
same,Activity,[26],Non-Toxic
